The nature of data set [1]: Selectivity index, ratio of CC50 for cytotoxicity against African green monkey Vero cells to IC50 for antiviral activity against Vaccinia virus Copenhagen infected in African green monkey Vero cells. The note with it: read-out: Ratio CC50/IC50. It counts as toxicity, cell-based.
Another data set deals with Vaccinia virus. The experiment in a line: Antiviral activity against Vaccinia virus Copenhagen infected in African green monkey Vero cells assessed as inhibition of virus-induced cytotoxicity incubated for 4 days by neutral red dye uptake based spectrophotometric analysis. It counts as functional, organism-based, Orthopoxvirus vaccinia.
Data set [2] is described as follows: Cytotoxicity against African green monkey Vero cells assessed as cell destruction incubated for 4 days by neutral red dye uptake based spectrophotometric analysis. The class given is toxicity. The following applies: chlorocebus sabaeus, time 4 day. In outline:
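Uninfected confluent Vero monolayers in DMEM with 2% FBS were exposed to 3-fold compound dilutions, final 300 to 0.14 μg mL−1 (some from 600), in triplicate rows for 4 days at 37 °C. Viable cells were measured by neutral red uptake (1.5 h), acid phosphate/ethanol extraction and OD 490 nm. CC50 was taken from semilog concentration–OD curves and recalculated to μM.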

Data set [3] in a line: Selectivity index, ratio of CC50 for cytotoxicity against African green monkey Vero cells to IC50 for antiviral activity against Variola virus India3a infected in African green monkey Vero cells. The class given is toxicity, cell-based. The following applies: read-out: Ratio CC50/IC50.
A short description of data set [4]: Selectivity index, ratio of CC50 for cytotoxicity against African green monkey Vero cells to IC50 for antiviral activity against Cowpox virus Grishak infected in African green monkey Vero cells. The class given is toxicity, cell-based. The note with it: read-out: Ratio CC50/IC50.
Another data set concerns Ectromelia virus. The experiment in a line: Antiviral activity against Ectromelia virus K-1 infected in African green monkey Vero cells assessed as inhibition of virus-induced cytotoxicity incubated for 4 days by neutral red dye uptake based spectrophotometric analysis. The class given is functional, organism-based. The following applies: K-1, Vero, 96 h.
Another data set deals with Cowpox virus. Nature of the data set: Antiviral activity against Cowpox virus Grishak infected in African green monkey Vero cells assessed as inhibition of virus-induced cytotoxicity incubated for 4 days by neutral red dye uptake based spectrophotometric analysis. The class given is functional, organism-based. The following applies: 96 h.
The nature of data set [5]: Selectivity index, ratio of CC50 for cytotoxicity against African green monkey Vero cells to IC50 for antiviral activity against Ectromelia virus K-1 infected in African green monkey Vero cells. The class given is toxicity, cell-based. The following applies: read-out: Ratio CC50/IC50.
The next data set concerns Variola virus. The experiment in a line: Antiviral activity against Variola virus India3a infected in African green monkey Vero cells assessed as inhibition of virus-induced cytotoxicity incubated for 4 days by neutral red dye uptake based spectrophotometric analysis. The class given is functional, organism-based. The note with it: 96 h.
Setting [6] is: Orthopoxvirus vaccinia, Copenhagen, Vero, 96 h, read-out: IC50.

Where only a bound is given, the exact number is not on record here.

Turning to `COc1ccc(-c2nc(C)c(C(C)=O)n2O)cc1`, the selectivity ratio in data set [1] was determined as 34. In addition, in the data set on Vaccinia virus (setting [6]), the IC50 turned out to be 17.9 µM. In addition, the CC50 at 96 h in data set [2] was 614 µM.

In the case of `O=C(NNC(=O)C1C2C=CC(C3CC23)C1C(=O)O)c1ccc(C(F)(F)F)cc1` (stereo unspecified), the selectivity ratio in data set [1] came to 149000; in [3] it was 149000; in data set [4], 133000; in data set [5] it was 149000. Further, the half-inhibitory concentration (IC50) in the data set on Ectromelia virus stood at 0.008 µM; in the data set on Vaccinia virus (setting [6]) it was 0.008 µM; in the data set on Cowpox virus, 0.009 µM; with Variola virus it was 0.008 µM.

For `COn1c(-c2ccc([N+](=O)[O-])cc2)nc2c1C(=O)CC(C)(C)C2`, the selectivity ratio was found to be 291 in data set [1], 291 in data set [3], 65 in [4] and 92 in data set [5]. The half-inhibitory concentration (IC50) with Ectromelia virus is 12.5 µM; in the data set on Vaccinia virus (setting [6]) it was 3.96 µM; in the data set on Cowpox virus it was 17.9 µM; in the data set with Variola virus, 3.96 µM. Further, in data set [2], the half-maximal cytotoxic concentration (CC50) at 96 h came out at 1150 µM.

`Cc1ccc(C)c(COn2c(-c3ccc([N+](=O)[O-])cc3)nc3c2C(=O)CC(C)(C)C3)c1`: the selectivity ratio in data set [1] was 79; in data set [4], under 8; in data set [5], under 8. The 50% inhibitory concentration (IC50) in the data set with Ectromelia virus worked out at 14.4 µM; with Vaccinia virus (setting [6]) it was 1.34 µM; in the data set on Cowpox virus, 32.3 µM. Further, the CC50 at 96 h in data set [2] is 105 µM.

Turning to `COn1c(-c2ccc(N(C)C)cc2)nc(C)c1C(C)=O`, in data set [1], the selectivity ratio was under 8. The half-inhibitory concentration (IC50) with Vaccinia virus (setting [6]) came out at 62.1 µM. In [2], the half-maximal cytotoxic concentration (CC50) at 96 h stood at 197 µM.

Consider `CC1(C)CC(=O)c2c(n(Cc3ccccc3)c(-c3ccc([N+](=O)[O-])cc3)[n+]2[O-])C1`, for which the selectivity ratio in data set [1] was found to be 13. Also, the 50% inhibitory concentration (IC50) in the data set with Vaccinia virus (setting [6]) came out at 27.7 µM. In data set [2], the 50% cytotoxic concentration (CC50) at 96 h stood at 359 µM.

As to `CC1(C)CC(=O)c2c(nc(-c3ccc(C#N)cc3)n2O)C1`, the selectivity ratio in data set [1] is 351; in data set [3] it was 120; in data set [4], 10; in data set [5], 70. In addition, the IC50 came out at 2.49 µM with Ectromelia virus, 0.498 µM in the data set with Vaccinia virus (setting [6]), 17.1 µM in the data set with Cowpox virus and 1.45 µM with Variola virus. The cytotoxic concentration (CC50) at 96 h in data set [2] is 175 µM.

Consider `COn1c(-c2ccc(C#N)cc2)nc(C)c1C(C)=O`, for which the selectivity ratio in [1] was under 8. For the same compound, the half-maximal inhibitory concentration (IC50) in the data set with Vaccinia virus (setting [6]) was 228 µM. Moreover, in [2], the half-maximal cytotoxic concentration (CC50) at 96 h turned out to be 1060 µM.

For the compound `CC(=O)c1c(C)n(C)c(-c2ccc(C#N)cc2)[n+]1[O-]`, the IC50 entry in the data set on Vaccinia virus (vero) is on record as “Not_active”. Further, the CC50 at 96 h in [2] stood at 1510 µM.

Regarding `CC1(C)CC(=O)c2c(nc(-c3ccc([N+](=O)[O-])cc3)n2OCc2ccc(Cl)c(Cl)c2)C1`, the selectivity ratio was 178 in data set [1], 15 in [4] and 60 in data set [5]. Further, the IC50 stood at 1.8 µM in the data set on Ectromelia virus, 0.61 µM with Vaccinia virus (setting [6]) and 7.04 µM in the data set with Cowpox virus. Moreover, in data set [2], the 50% cytotoxic concentration (CC50) at 96 h was determined as 109 µM.

For `COn1c(-c2ccc(C#N)cc2)nc2c1C(=O)CC(C)(C)C2`, the selectivity ratio in [1] was 27. Moreover, the IC50 with Vaccinia virus (setting [6]) was 28.5 µM. Besides, the half-maximal cytotoxic concentration (CC50) at 96 h in [2] was determined as 757 µM.

Turning to `CC1(C)CC(=O)c2c(nc(-c3ccc([N+](=O)[O-])cc3)n2OCc2ccccc2Br)C1`, the selectivity ratio in [1] was 34; in data set [4] it was under 8; in data set [5], under 8. The 50% inhibitory concentration (IC50) with Ectromelia virus stood at 28.7 µM; in the data set with Vaccinia virus (setting [6]), 2.91 µM; with Cowpox virus, 29.1 µM. The CC50 at 96 h in data set [2] turned out to be 100 µM.

On to `CC1(C)CC(=O)c2c(nc(-c3ccc([N+](=O)[O-])cc3)n2OCc2c(F)cccc2F)C1`, for which the results for the selectivity ratio in data set [1], in data set [4] and in data set [5] were 43, under 8 and 12, respectively. For the same compound, the concentration for half-maximal inhibition (IC50) came to 4.49 µM in the data set on Ectromelia virus, 1.22 µM with Vaccinia virus (setting [6]) and 7.39 µM with Cowpox virus. Further, the CC50 at 96 h in data set [2] worked out at 51.7 µM.

In the case of `CC(=O)c1c(C)nc(-c2ccc(C#N)cc2)n1O`, in data set [1], the selectivity ratio is 76. The IC50 with Vaccinia virus (setting [6]) stood at 1.12 µM. In addition, the CC50 at 96 h in data set [2] was 84.6 µM.

Take `CC1(C)CC(=O)c2c(nc(-c3ccc(C(F)(F)F)cc3)n2O)C1`: the selectivity ratio in data set [1] came out at 300; in [3], 257; in [4], 19; in [5], 94. The concentration for half-maximal inhibition (IC50) in the data set on Ectromelia virus is 0.49 µM; with Vaccinia virus (setting [6]), 0.154 µM; with Cowpox virus it was 2.41 µM; in the data set with Variola virus, 0.18 µM. Also, the half-maximal cytotoxic concentration (CC50) at 96 h in data set [2] is 46.2 µM.

As to `CC(=O)c1c(C)nc(-c2ccc(C(F)(F)F)cc2)n1O`, the selectivity ratio in data set [1] was 55. In addition, the 50% inhibitory concentration (IC50) in the data set with Vaccinia virus (setting [6]) turned out to be 0.07 µM. Also, the 50% cytotoxic concentration (CC50) at 96 h in [2] worked out at 3.87 µM.

For `CC1(C)CC(=O)c2c(nc(-c3ccc([N+](=O)[O-])cc3)n2O)C1`, the selectivity ratio in data set [1] was 1070; in data set [3], 373; in data set [4], 123; in data set [5], 358. The IC50 was 0.39 µM in the data set on Ectromelia virus, 0.133 µM in the data set on Vaccinia virus (setting [6]), 1.16 µM in the data set with Cowpox virus and 0.38 µM in the data set with Variola virus. Further, the CC50 at 96 h in data set [2] was determined as 142 µM.

`COn1c(-c2ccc(C(F)(F)F)cc2)nc(C)c1C(C)=O`: the selectivity ratio in [1] was 30. In addition, in the data set with Vaccinia virus (setting [6]), the IC50 came out at 5.9 µM. Besides, the CC50 at 96 h in data set [2] came out at 176 µM.

For `CC(=O)c1c(C)nc(-c2ccc([N+](=O)[O-])cc2)n1O`, the selectivity ratio is 44 in [1], under 8 in data set [4] and 22 in data set [5]. For the same compound, the IC50 in the data set with Ectromelia virus came to 1.3 µM; with Vaccinia virus (setting [6]), 0.651 µM; with Cowpox virus, 5.9 µM. The cytotoxic concentration (CC50) at 96 h in data set [2] amounted to 28.3 µM.

Regarding `Cn1c2c([n+]([O-])c1-c1ccc([N+](=O)[O-])cc1)C(=O)CC(C)(C)C2`, the selectivity ratio in [1] came out at 13. Also, in the data set with Vaccinia virus (setting [6]), the IC50 came out at 183 µM. For the same compound, in data set [2], the 50% cytotoxic concentration (CC50) at 96 h turned out to be 2440 µM.

`CC1(C)CC(=O)c2c(nc(-c3ccc([N+](=O)[O-])cc3)n2OCc2ccccc2)C1`: the selectivity ratio is 182 in [1], 15 in data set [4] and 38 in data set [5]. The IC50 in the data set with Ectromelia virus turned out to be 30.9 µM; in the data set on Vaccinia virus (setting [6]), 6.39 µM; in the data set on Cowpox virus, 78.2 µM. For the same compound, the 50% cytotoxic concentration (CC50) at 96 h in data set [2] was 1160 µM.

On to `CC(=O)c1c(C)n(C)c(-c2ccc([N+](=O)[O-])cc2)[n+]1[O-]`, for which the IC50 result in the data set on Vaccinia virus (vero) is reported as “Not_active”. Further, in data set [2], the 50% cytotoxic concentration (CC50) at 96 h turned out to be 2980 µM.

As for `CC(=O)c1c(C)nc(-c2ccc(N(C)C)cc2)n1O`, in data set [1], the selectivity ratio turned out to be 23. Moreover, the IC50 in the data set with Vaccinia virus (setting [6]) is 12.9 µM. The CC50 at 96 h in [2] was determined as 299 µM.

For `COn1c(-c2ccc([N+](=O)[O-])cc2)nc(C)c1C(C)=O`, the selectivity ratio turned out to be 93 in data set [1], 20 in data set [4] and 32 in data set [5]. Further, the results for the IC50 in the data set with Ectromelia virus, in the data set with Vaccinia virus (setting [6]) and in the data set with Cowpox virus were 13.9 µM, 4.76 µM and 22.3 µM, respectively. For the same compound, the CC50 at 96 h in data set [2] amounted to 444 µM.

As for `Cn1c2c([n+]([O-])c1-c1ccc(C(F)(F)F)cc1)C(=O)CC(C)(C)C2`, the selectivity ratio in data set [1] turned out to be 146. In addition, in the data set with Vaccinia virus (setting [6]), the half-maximal inhibitory concentration (IC50) amounted to 14.2 µM. For the same compound, the CC50 at 96 h in [2] turned out to be 2080 µM.

On to `COc1ccc(-c2nc(C)c(C(C)=O)n2OC)cc1`, for which, in data set [1], the selectivity ratio is under 8. Besides, in the data set on Vaccinia virus (setting [6]), the IC50 amounted to 207 µM. In addition, the 50% cytotoxic concentration (CC50) at 96 h in data set [2] turned out to be 357 µM.

Consider `Nc1ccn(C[C@@H](CO)OCP(=O)(O)O)c(=O)n1` [CIDOFOVIR ANHYDROUS], for which the selectivity ratio in [1] worked out at 34; in [3] it was 26; in data set [4], 23; in [5], 28. Further, the concentration for half-maximal inhibition (IC50) in the data set on Ectromelia virus was 39.4 µM; with Cowpox virus, 48.2 µM; in the data set with Variola virus, 43.1 µM. In data set [2], the CC50 at 96 h came to 1110 µM.

For the origin of these results see ChEMBL document CHEMBL6092128, “2-Aryl-1-hydroxyimidazoles possessing antiviral activity against a wide range of orthopoxviruses, including the variola virus” (RSC Med Chem, 2024).
